Assay results published in ChEMBL document CHEMBL4689842, “EUbOPEN Chemogenomics Library wave 1” (2021).

System: U2OS
Experiment: Multiplex assay against U2OS
Type: toxicity, cell-based
Conditions: human
Method in brief: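 Phenotypes for tubulin, mitochondrial mass and membrane permeability are expressed as per cents of healthy-nucleus cells. Cells were stained live at seeding with Hoechst33342, BioTracker Green Microtubule Cytoskeleton Dye, MitoTracker Red and Annexin V Alexa Fluor 680, then imaged after compound addition on a CQ1 microscope at 37°C and 5% CO2. Machine-learning gating in CellPathfinder separated Hoechst high-intensity objects from normal cells, divided normal cells by nuclear state (healthy, pyknosed, fragmented) and divided pyknosed cells into mitotic or apoptotic.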

[1] = 12 h, 1 µM, compound concentration 1 uM, replicate 1
[2] = 12 h, 1 µM, compound concentration 1 uM, replicate 2
[3] = 12 h, 10 µM, compound concentration 10 uM, replicate 1
[4] = 12 h, 10 µM, compound concentration 10 uM, replicate 2
[5] = 24 h, 1 µM, compound concentration 1 uM, replicate 1
[6] = 24 h, 1 µM, compound concentration 1 uM, replicate 2
[7] = 24 h, 10 µM, compound concentration 10 uM, replicate 1
[8] = 24 h, 10 µM, compound concentration 10 uM, replicate 2
[9] = 48 h, 1 µM, compound concentration 1 uM, replicate 1
[10] = 48 h, 1 µM, compound concentration 1 uM, replicate 2
[11] = 48 h, 10 µM, compound concentration 10 uM, replicate 1
[12] = 48 h, 10 µM, compound concentration 10 uM, replicate 2

Cc1nc(Cc2cccc(C(F)(F)F)c2)sc1-c1ccc(C(N)=O)nc1 [TP-024n]
Population Apoptotic (%) [1]: 58% | Population Fragmented Nuclei (%) [1]: 8% | Population Healthy Nuclei (%) [1]: 85% | Population Hoechst High Intensity Objects (%) [1]: 5% | Population Membrane Permeable-Phenotype (%) [1]: 5% | Population Mitochondria Different-Phenotype (%) [1]: 10% | Population Mitotic Cells (%) [1]: 41% | Population Normal (%) [1]: 94% | Population Pyknosed Nuclei (%) [1]: 6% | Population Tubulin-Different-Phenotype (%) [1]: 9% | Total Cell Count [1]: 159 | Population Apoptotic (%) [2]: 50% | Population Fragmented Nuclei (%) [2]: 0% | Population Healthy Nuclei (%) [2]: 94% | Population Hoechst High Intensity Objects (%) [2]: 11% | Population Membrane Permeable-Phenotype (%) [2]: 2% | Population Mitochondria Different-Phenotype (%) [2]: 18% | Population Mitotic Cells (%) [2]: 50% | Population Normal (%) [2]: 88% | Population Pyknosed Nuclei (%) [2]: 5% | Population Tubulin-Different-Phenotype (%) [2]: 16% | Total Cell Count [2]: 130 | Population Apoptotic (%) [3]: 45% | Population Healthy Nuclei (%) [3]: 68% | Population Hoechst High Intensity Objects (%) [3]: 6% | Population Membrane Permeable-Phenotype (%) [3]: 3% | Population Mitochondria Different-Phenotype (%) [3]: 27% | Population Mitotic Cells (%) [3]: 54% | Population Normal (%) [3]: 93% | Population Pyknosed Nuclei (%) [3]: 13% | Population Tubulin-Different-Phenotype (%) [3]: 22% | Total Cell Count [3]: 186 | Population Apoptotic (%) [4]: 66% | Population Fragmented Nuclei (%) [4]: 17% | Population Healthy Nuclei (%) [4]: 67% | Population Hoechst High Intensity Objects (%) [4]: 4% | Population Membrane Permeable-Phenotype (%) [4]: 9% | Population Mitochondria Different-Phenotype (%) [4]: 21% | Population Mitotic Cells (%) [4]: 33% | Population Normal (%) [4]: 95% | Population Pyknosed Nuclei (%) [4]: 14% | Population Tubulin-Different-Phenotype (%) [4]: 11% | Total Cell Count [4]: 44 | Population Apoptotic (%) [5]: 46% | Population Fragmented Nuclei (%) [5]: 6% | Population Healthy Nuclei (%) [5]: 86% | Population Hoechst High Intensity Objects (%) [5]: 4% | Population Membrane Permeable-Phenotype (%) [5]: 3% | Population Mitochondria Different-Phenotype (%) [5]: 8% | Population Mitotic Cells (%) [5]: 53% | Population Normal (%) [5]: 95% | Population Pyknosed Nuclei (%) [5]: 6% | Population Tubulin-Different-Phenotype (%) [5]: 8% | Total Cell Count [5]: 164 | Population Apoptotic (%) [6]: 50% | Population Fragmented Nuclei (%) [6]: 5% | Population Healthy Nuclei (%) [6]: 91% | Population Hoechst High Intensity Objects (%) [6]: 5% | Population Membrane Permeable-Phenotype (%) [6]: 1% | Population Mitochondria Different-Phenotype (%) [6]: 7% | Population Mitotic Cells (%) [6]: 50% | Population Pyknosed Nuclei (%) [6]: 3% | Population Tubulin-Different-Phenotype (%) [6]: 15% | Total Cell Count [6]: 126 | Population Apoptotic (%) [7]: 42% | Population Fragmented Nuclei (%) [7]: 19% | Population Membrane Permeable-Phenotype (%) [7]: 8% | Population Mitochondria Different-Phenotype (%) [7]: 23% | Population Mitotic Cells (%) [7]: 57% | Population Pyknosed Nuclei (%) [7]: 21% | Population Tubulin-Different-Phenotype (%) [7]: 16% | Total Cell Count [7]: 241 | Population Apoptotic (%) [8]: 44% | Population Fragmented Nuclei (%) [8]: 14% | Population Healthy Nuclei (%) [8]: 58% | Population Hoechst High Intensity Objects (%) [8]: 2% | Population Membrane Permeable-Phenotype (%) [8]: 25% | Population Mitochondria Different-Phenotype (%) [8]: 32% | Population Mitotic Cells (%) [8]: 55% | Population Normal (%) [8]: 97% | Population Pyknosed Nuclei (%) [8]: 26% | Population Tubulin-Different-Phenotype (%) [8]: 22% | Total Cell Count [8]: 60 | Population Apoptotic (%) [9]: 32% | Population Healthy Nuclei (%) [9]: 88% | Population Hoechst High Intensity Objects (%) [9]: 3% | Population Membrane Permeable-Phenotype (%) [9]: 2% | Population Mitochondria Different-Phenotype (%) [9]: 8% | Population Mitotic Cells (%) [9]: 68% | Population Normal (%) [9]: 96% | Population Pyknosed Nuclei (%) [9]: 6% | Population Tubulin-Different-Phenotype (%) [9]: 7% | Total Cell Count [9]: 160 | Population Apoptotic (%) [10]: 33% | Population Fragmented Nuclei (%) [10]: 4% | Population Healthy Nuclei (%) [10]: 92% | Population Hoechst High Intensity Objects (%) [10]: 4% | Population Membrane Permeable-Phenotype (%) [10]: 3% | Population Mitochondria Different-Phenotype (%) [10]: 10% | Population Mitotic Cells (%) [10]: 66% | Population Normal (%) [10]: 95% | Population Pyknosed Nuclei (%) [10]: 3% | Population Tubulin-Different-Phenotype (%) [10]: 14% | Total Cell Count [10]: 122 | Population Apoptotic (%) [11]: 55% | Population Fragmented Nuclei (%) [11]: 20% | Population Healthy Nuclei (%) [11]: 56% | Population Hoechst High Intensity Objects (%) [11]: 5% | Population Membrane Permeable-Phenotype (%) [11]: 10% | Population Mitochondria Different-Phenotype (%) [11]: 19% | Population Mitotic Cells (%) [11]: 44% | Population Normal (%) [11]: 94% | Population Pyknosed Nuclei (%) [11]: 22% | Population Tubulin-Different-Phenotype (%) [11]: 13% | Total Cell Count [11]: 386 | Population Apoptotic (%) [12]: 72% | Population Fragmented Nuclei (%) [12]: 17% | Population Healthy Nuclei (%) [12]: 69% | Population Hoechst High Intensity Objects (%) [12]: 6% | Population Membrane Permeable-Phenotype (%) [12]: 32% | Population Mitochondria Different-Phenotype (%) [12]: 32% | Population Mitotic Cells (%) [12]: 27% | Population Normal (%) [12]: 93% | Population Pyknosed Nuclei (%) [12]: 13% | Population Tubulin-Different-Phenotype (%) [12]: 35% | Total Cell Count [12]: 93
